# High-throughput results (PubChem BioAssay)
# This is a sample that favours compounds with a hit; in the whole collection about 2.9% have one here.
# RanGTP-Imp inh – inhibitors of RanGTP-importin-beta interaction, primary screen, biochemical, FRET, CFP-Ran, YFP-importin-beta, homogeneous; cell-free CFP-Ran/YFP-importin-beta FRET ratio; inhibition, % (no concentration beside the values); AID 2216, 2009; actives 1.1% (n = 300,000);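 active means more than half of the replicate wells show a fall in the fluorescence ratio signal beyond about 16%, limit read from the data, passing the limit was not always enough; inconclusive means exactly half of the replicate wells pass the set limit; inactive means fewer than half of replicates pass the limit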;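 further: 0% = DMSO wells and 100% = Ran loaded with GDP instead of GTP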
# Runt-SMMHC FRET – inhibitors of RUNX1 Runt–CBFb-SMMHC binding, primary screen, biochemical, FRET, Cerulean-Runt, Venus-CBFb-SMMHC, uHTS; Runt-related transcription factor 1 (Homo sapiens) + Core-binding factor subunit beta …; Cerulean-Runt/Venus-CBFb-SMMHC FRET ratio 530/480, 1 h; inhibition, % at 20 µM; actives 0.74% (n = 220,000); AID 1434, 2008;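 active means mean inhibition across duplicate retests at 20 µM reaching about 50%, limit read from the data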;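 further: 0% = DMSO wells and 100% = wells with excess untagged CBFb-SMMHC; inhibitors lower the FRET ratio by blocking Runt binding to CBFb-SMMHC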
# proKLK7 act – proKLK7 zymogen activators, primary screen, biochemical, fluorescence intensity. AID 652039, 2013. purified proKLK7, EDANS-DABCYL substrate fluorescence; 100% is mature enzyme control, 0% vehicle. actives 0.9% (n = 370,000). activation, % at 7 µM. Kallikrein-7 (Homo sapiens), P49862;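 active means activation above the mean of all tested compounds plus 3 SD, computed per campaign excluding outliers beyond control limits, cut at about 13% in these data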
# Wee1 degr inh – Wee1 degradation inhibitors, primary screen, cell-based, HeLa, Wee1K328M-luciferase, luminescence | HeLa Luc-Wee1K328M stability; 100% = proteasome inhibitor MG132 effect | AID 1321, 2008 | reporter increase, % at 5 µM | Wee1-like protein kinase (Homo sapiens), P30291 | actives 1.2% (n = 220,000);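 active means activation above the mean of all tested compounds plus 3 SD, set per screening run, cut at about 8.8% in these data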;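 further: cells exposed to compound for 20 h before luminescence read; 0% = DMSO alone and 100% = MG132 at 30 µM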
# Target sequence (P30291 whole entry K328M): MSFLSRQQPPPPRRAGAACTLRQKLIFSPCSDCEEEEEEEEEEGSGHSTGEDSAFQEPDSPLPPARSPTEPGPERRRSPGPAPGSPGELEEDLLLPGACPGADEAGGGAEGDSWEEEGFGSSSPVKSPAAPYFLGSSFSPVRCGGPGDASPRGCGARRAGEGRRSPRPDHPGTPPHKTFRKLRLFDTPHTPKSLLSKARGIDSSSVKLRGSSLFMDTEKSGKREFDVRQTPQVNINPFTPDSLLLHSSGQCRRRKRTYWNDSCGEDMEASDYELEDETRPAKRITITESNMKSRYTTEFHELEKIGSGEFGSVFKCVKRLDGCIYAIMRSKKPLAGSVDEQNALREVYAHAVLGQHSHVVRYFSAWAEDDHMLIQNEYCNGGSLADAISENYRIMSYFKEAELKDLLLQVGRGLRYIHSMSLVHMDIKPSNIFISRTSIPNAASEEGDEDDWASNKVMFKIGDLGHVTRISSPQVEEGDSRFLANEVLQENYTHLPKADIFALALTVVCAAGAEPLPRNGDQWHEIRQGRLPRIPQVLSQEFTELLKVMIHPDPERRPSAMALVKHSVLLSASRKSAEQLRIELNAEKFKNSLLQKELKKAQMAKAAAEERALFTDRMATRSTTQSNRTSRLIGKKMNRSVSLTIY
# Runt-CBFb FRET – inhibitors of RUNX1 Runt–CBFb binding, primary screen, biochemical, FRET, Cerulean-Runt, Venus-CBFb, uHTS; Runt-related transcription factor 1 (Homo sapiens) + Core-binding factor subunit beta …; Cerulean-Runt/Venus-CBFb FRET ratio 530/480, 1 h; inhibition, % at 20 µM; actives 0.46% (n = 220,000); AID 1496, 2009;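 active means inhibition over about 50% at 20 µM in the single-dose screen, limit read from the data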;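 further: 0% = DMSO wells and 100% = excess unlabeled CBFb competitor control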
#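 Buffer or medium: Tris pH 7.5 buffer with BSA. Assay system: Cerulean-labeled Runt domain protein. Amount: each fluorescent fusion protein 100 nM. Read-out basis: loss of energy transfer signal. Incubation: 1 h compound exposure, room temperature. Probe or stimulus: Venus-CBFb binding partner, 100 nM. Detection: FRET, excitation 422 nm, emission at 530 and 480 nm.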
# AI-2 QS mod – Vibrio harveyi AI-2 quorum sensing modulators, primary screen, JMH597 strain, luminescence/OD600 ratio; activity change, % at 7.5 µM; actives 0.4% (n = 300,000); AID 2094, 2009; Vibrio harveyi JMH597 AI-2 luminescence/OD600 ratio, 9 h; stronger effect = lower value; strain lacks LuxN and CqsS sensors; 0 = neutral-control median; in the data active means activity change below about -75%, passing the limit was not always enough; inconclusive means no clear call, values can overlap the other calls;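 further: luminescence divided by OD600 gain over 9 h not by final OD600 alone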
# KLK7 act conf – proKLK7 zymogen activators, confirmation, biochemical, fluorescence intensity, triplicate | AID 686949, 2013 | actives 68% (n = 3,200) | purified proKLK7, EDANS-DABCYL substrate fluorescence; scaled: vehicle 0, mature enzyme 100 | activation, % at 7 µM | shares compounds with proKLK7 act;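 active means activation, as change over the incubation, above the mean of all tested compounds plus 3 SD, cut at about 13% in these data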
# EDANS interfere – EDANS-DABCYL substrate optical interference, artefact control for kallikrein-7 zymogen activator project, biochemical, fluorescence intensity, high throughput | shares compounds with proKLK7 act | no enzyme, 4 h; solvent 0%, active enzyme control 100% | activation, % at 7 µM | actives 80% (n = 3,200);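 active means activation above the all-compound mean plus 3 SD, ignoring values outside control-based bounds, cut at about 4.8% in these data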;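 further: value is the 4 h activation minus the activation read at time zero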
# * = called active by the depositor; u = inconclusive; x = no result shown.
SMILES,RanGTP-Imp inh,Runt-SMMHC FRET,proKLK7 act,Wee1 degr inh,Runt-CBFb FRET,AI-2 QS mod,KLK7 act conf,EDANS interfere
C/C(=N\NC(=O)c1cccnc1)c1ccc(OC2OCCOC2Oc2ccc(/C(C)=N/NC(=O)c3cccnc3)cc2)cc1 (configuration not stated),-3.9,2.0,-0.5,-1.2,0.7,14.5,x,x
Cc1cc(=O)oc2c3c(cc(OCC(=O)NCC4CCC(C(=O)O)CC4)c12)OC(C)(C)CC3 (configuration not stated),-1.1,x,40.2*,x,x,2.2,76.2*,77.2*
CC(OC(=O)CN1C(=O)NC2(CCCC2)C1=O)C(=O)c1ccccc1 (configuration not stated),4.7,x,-0.5,x,x,19.3,x,x
CCOCCCNC(=O)c1cc2c(=O)n3cccc(C)c3nc2n1C,5.9,20.5,0.5,x,4.7,8.8,x,x
CCC(=O)c1ccc(OCC(=O)NC2(C#N)CCCCC2)cc1,x,1.7,-0.3,-0.7,-3.2,12.4,x,x
CSc1ccc(CN2CCN(C(C)C)C(CCO)C2)cc1 (configuration not stated),2.5,-0.7,-0.5,-1.7,-1.4,27.6,x,x
CCCOc1ccccc1N1C(=O)CC(N(O)c2ccccc2)C1=O (configuration not stated),-1.7,-8.0,47.1*,-0.9,2.3,10.0,29.1*,31.2*
Cc1ccc(Oc2nc3ccccn3c(=O)c2/C=C(\C#N)C(=O)NC2CCS(=O)(=O)C2)c(C)c1 (configuration not stated),u,x,3.6,x,x,21.3,x,x
CCOC(=O)N1CCN(S(=O)(=O)c2ccc(C(=O)Nc3sc4c(c3C(=O)OC)CCN(C)C4)cc2)CC1,8.7,x,-254.9,x,x,18.2,x,x
O=C(CSc1nnc(CNC(=O)c2ccco2)o1)Nc1ccccc1F,0.4,x,-0.6,x,x,11.9,x,x
CCc1cc2c(=O)c(-c3nc4ccccc4n3C)coc2c(CN2CCCCC2)c1O,2.6,x,12.9*,x,x,4.9,7.2,8.8*
CCC1CCCCN1Cc1c(O)ccc2c(=O)c(-c3ccccc3OC)coc12 (configuration not stated),1.7,x,34.6*,x,x,-2.2,50.6*,71.1*
Cc1ccc(C(=O)OCC(=O)Nc2ccc(C)c(S(=O)(=O)N3CCCCC3)c2)c(O)c1,x,x,0.4,x,x,x,x,x
CC(OC(=O)C1CCCCC1)C(=O)Nc1ccc(S(N)(=O)=O)cc1 (configuration not stated),x,x,-0.1,x,x,x,x,x
COc1ccc2c(c1)CNC2CS(=O)(=O)NCc1ccc(F)cc1 (configuration not stated),x,x,0.4,x,x,x,x,x
COc1ccc(CNC(=O)COC(=O)c2cc(-c3cccs3)nc3ccccc23)cc1OC,2.9,2.9,14.8*,-1.3,-0.8,-3.9,-3.5,0.1
CCc1ccc(CN(C)C(=O)c2cc(COc3cccc4cnccc34)on2)cc1,-2.6,x,-1.2,x,x,-60.2,x,x
COc1cccc(-c2ccc3c(c2)[C@@H]2C[C@H]4[C@@H](CN2CC3)[C@H](C)ON4C)c1,x,x,0.7,x,x,x,x,x
c1ccc(-c2nc(N3CCNCC3)nc3ccccc23)cc1,13.0,40.7,69.0*,-1.5,20.3,0.6,17.9*,18.8*
O=C(c1ccc([N+](=O)[O-])cc1Cl)N1CCN(c2ccccn2)CC1,3.2,1.6,-0.6,-1.6,1.3,3.4,x,x
Cc1nccc(-c2sc(-c3cccs3)nc2C)n1,-0.6,20.9,41.1*,3.2,10.1,3.3,20.3*,20.9*
OCc1ccccc1-c1cnc2cccnn12,x,x,82.0*,x,x,x,66.5*,78.6*
O=C1OC(c2ccc(F)cc2)=C/C1=C\c1ccc(O)cc1,-3.3,x,-0.4,x,x,2.6,x,x
CCCCC1C2C(=O)N(c3ccc(C)cc3)C(=O)C2ON1c1ccccc1 (configuration not stated),-0.7,1.4,15.2*,-0.7,-1.2,36.7,36.0*,34.0*
CCc1cc(=O)oc2cc(OC(C)=O)cc(OC(C)=O)c12,6.1,27.6,78.9*,-1.1,16.3,19.1,486.3*,533.5*
SMILES,RanGTP-Imp inh,Runt-SMMHC FRET,proKLK7 act,Wee1 degr inh,Runt-CBFb FRET,AI-2 QS mod,KLK7 act conf,EDANS interfere
Cc1nc2c(c3c1[nH]c1ccccc13)C(O)CC(C)(C)C2 (configuration not stated),3.3,41.9,34.1*,-1.3,11.6,-9.5,41.3*,40.2*
COc1ccc(NC(=S)NNC(=O)c2cccs2)cc1,7.9,-0.4,20.7*,2.9,0.7,12.6,8.3,8.5*
N#C/C(=C\c1c(N2CCC(C(N)=O)CC2)nc2ccccn2c1=O)S(=O)(=O)c1ccc(Cl)cc1,3.9,-8.6,1.7,0.4,-9.7,23.5,x,x
O=C(COC(=O)CCCNC(=O)c1ccc(Cl)cc1)NC1CC1,10.3,-7.4,13.9*,-1.4,-1.0,-7.6,-0.6,-1.2
Cc1nnsc1-c1nc2ccccc2[nH]1,-0.4,-3.1,32.0*,3.0,0.2,7.7,31.1*,45.0*
O=c1c(C/C=C/c2ccccc2)c(O)ccn1CCc1c[nH]c2ccccc12,1.4,-3.3,0.3,-1.4,4.0,12.7,x,x
CCOC(=O)N1CCN(S(=O)(=O)c2ccc(C(=O)Nc3sc4c(c3C#N)CCC4)cc2)CC1,3.0,-6.7,-0.2,-0.8,-4.9,7.0,x,x
Cc1ccc(CSc2nc3c(c(=O)[nH]2)C(c2ccncc2)C2=C(CCCC2=O)N3)cc1 (configuration not stated),4.5,28.4,0.8,-0.4,11.9,9.4,x,x
COc1ccc(-c2cn3cc(C)ccc3n2)cc1OC,-3.5,-0.6,13.0*,10.0*,-0.5,18.1,7.7,12.7*
Cc1sc(-c2ccncc2)nc1OC(=O)c1ccccc1,-0.3,-25.8,19.1*,0.6,-7.4,19.3,33.8*,28.9*
Cc1cccn2c(=O)c3cc(C(N)=S)c(=N)n(CCCOC(C)C)c3nc12,173.9*,65.3*,45.6*,15.0*,56.8*,8.4,5.2,5.7*
O=C(NCCS(=O)(=O)c1ccc(Br)cc1)c1ccc(Cl)cc1Cl,-2.5,x,0.2,x,x,22.3,x,x
O=C(NC(=S)NNC(=O)c1ccc(Cl)cc1Cl)c1cccnc1,4.1,7.3,-0.4,-0.5,27.7,79.5,x,x
